TCR CD3 inh: blocks the human TCR-CD3 interaction; TAMRA-labeled TCR probe fluorescence, biochemical; actives 0.37% (n = 360,000); inhibition, % at 9.4 µM; in the data active = inhibition above about 19%;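 note: recombinant mutant TCR 2C K166C tagged with TAMRA read by polarization; 0% = receptor in buffer alone and 100% = receptor with positive control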
HTRA1 inh: inhibitors of human serine peptidase HTRA1 | Q92743 | recombinant HTRA1, FP-rhodamine activity-based probe, fluorescence polarization | inhibition, % at 5.96 µM | actives 0.5% (n = 340,000) | AID 504803; in the data active = inhibition above about 36%;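 note: 0% = enzyme with DMSO and 100% = wells lacking enzyme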
SIAE primary: inhibitors of human sialic acid acetylesterase SIAE; inhibition, % at 9.66 µM; actives 0.69% (n = 370,000); SIAE FP-Rh probe binding, fluorescence polarization;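 active = inhibition above a cutoff: mean of compounds within the control limits plus 3 SD of those, cut at about 17% in these data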;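 note: 0% = plate median of compound wells and 100% = probe without SIAE protein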
mABHD4 FP: ABHD4 (mouse) inhibition, primary FP screen; Q8VD66; purified mABHD4, FP-Rh probe fluorescence polarization; inhibition, % at 8.92 µM; actives 0.54% (n = 370,000); AID 720543;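 active = inhibition exceeding the mean over every tested compound plus 3 SD, cut at about 30% in these data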;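 note: 0% = plate median of compound wells and 100% = S159A mutant with DMSO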
Target sequence (Q8VD66 whole entry, looked up): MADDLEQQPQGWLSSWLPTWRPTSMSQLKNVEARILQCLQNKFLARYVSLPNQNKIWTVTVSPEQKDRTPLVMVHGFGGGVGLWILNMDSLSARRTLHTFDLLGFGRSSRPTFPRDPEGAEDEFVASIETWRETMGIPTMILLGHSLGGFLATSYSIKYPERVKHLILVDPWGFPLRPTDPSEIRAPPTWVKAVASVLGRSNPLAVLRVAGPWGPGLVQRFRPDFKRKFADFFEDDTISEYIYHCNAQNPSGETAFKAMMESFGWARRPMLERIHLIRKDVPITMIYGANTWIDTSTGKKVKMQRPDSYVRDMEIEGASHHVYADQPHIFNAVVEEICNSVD
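Test system: mouse ABHD4 enzyme, wild type. Reagent: FP-Rh fluorescent activity-based probe, added after compound pre-incubation. Timing: pre-incubation 45 min, probe exposure 60 min, at 25 °C. Technique: FP readout, ex 525 nm / em 598 nm. Benchmarks: high control S159A mutant with DMSO, low control median of compound wells.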
PRMT1 inh: inhibitors of human PRMT1 | Q99873 | AID 652257 | recombinant PRMT1, activity-based probe fluorescence polarization | inhibition, % at 2.79 µM | actives 1.3% (n = 370,000);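 active = inhibition above about 21% made by adding two undisclosed values, limit read from the data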
Numbers without * were called inactive; nt = not tested or not shown. Most compounds without a hit are left out; they make up all but 2.5% or so of the library.

SMILES | TCR CD3 inh | HTRA1 inh | SIAE primary | mABHD4 FP | PRMT1 inh
Cc1cc(CN(C)C(=O)c2ccc3nc(Cc4ccccc4F)oc3c2)on1 | -1 | 1 | 2 | 1 | -2
CSC1=N/C(=C\c2ccc(Br)o2)C(=O)S1 | 6 | -1 | 2 | 12 | 25*
COc1ccc(N2CCN(CCCNC(=O)COc3ccc(F)cc3)CC2)cc1 | nt | nt | 2 | 3 | 3
Cc1[nH]n(-c2cccc(Cl)c2)c(=O)c1-c1ccccc1 | -5 | -12 | 1 | -5 | -2
Cc1cccc(Nc2n[nH]c(=S)s2)c1C | 5 | -3 | 9 | 0 | 24*
COCCN=C1Sc2ccccc2[C@@H]2C[C@H]3[C@H](CON3C)CN12 | 8 | nt | 7 | 7 | 24*
O=c1c2ccccc2sn1-c1ccccc1 | -9 | -13 | 4 | 3 | 95*
O=C(C1CC1)N1CCCN(C(=O)C2CC2)CC1 | -1 | -1 | 6 | 5 | -4
O=C(Nc1ccc([N+](=O)[O-])cc1)Nc1ccc(OC(F)F)c(Cl)c1 | 40* | -112 | -284 | -29 | 3
CC(=O)OCC1=C(C(=O)O)N2C(=O)C(NC(=O)CCn3nc(C)c(Cl)c3C)C2SC1 (stereo not given) | 2 | 6 | -5 | 0 | 24*
Cc1[nH]c2ccccc2c1C(C#N)(C#N)C1C(=O)c2ccccc2C1=O | -1 | 27 | 8 | 39* | 1
CCc1cccc2cc3c(N)c(C(=O)Nc4ccc(S(=O)(=O)N5CCCC5)cc4)sc3nc12 | -7 | -4 | 27* | 7 | 20
COc1ccccc1NC(=S)c1ccccc1 | -3 | 2 | 4 | -11 | 23*
CCCC(=O)NCc1ccc2c(c1)cc(C)n2C | 4 | 7 | -4 | 4 | 7
CCCCc1ccc(-n2c(Cc3cccs3)n[nH]c2=S)cc1 | 4 | -1 | -3 | -2 | 21*
O=C(CCNC(=O)c1ccco1)NCc1ccc(C(=O)O)cc1 | 5 | 5 | -10 | -6 | 2
Cc1ccc(/C=C/C(=O)c2ccccc2)cc1 | 5 | -15 | -10 | -10 | -5
CN=c1scc(-c2ccccc2F)n1/N=C/c1ccc[nH]1 | -10 | 27 | -3 | -1 | 7
CCOc1ccc(-n2c(SC/C=C/c3ccccc3)nnc2-c2ccco2)cc1 | nt | nt | 2 | -7 | -25
COc1ccc(C2CC(=O)C(c3cccc(F)c3)=CN2Cc2ccccc2)cc1 (stereo not given) | 5 | nt | -6 | -11 | 1
O=C(NC1CCCCN(Cc2cccc(C(F)(F)F)c2)C1=O)c1cccc(F)c1 (stereo not given) | nt | nt | 0 | 0 | 0
CC(=O)N1CCc2c(sc(NC(=O)C3CC3)c2-c2nc3ccccc3s2)C1 | 3 | -31 | -21 | -3 | 30*
O=c1c2cc(F)ccc2sn1-c1ccccc1 | 8 | -1 | 9 | 20 | 89*
CCN(CC)C1CC(=O)N(c2ccc(Br)cc2)C1=O (stereo not given) | 3 | -1 | 9 | 2 | 46*
O=C(CSc1nc2ccccc2c(=O)[nH]1)Nc1ccc(S(=O)(=O)N2CCCC2)cc1 | 4 | -17 | -12 | -19 | 23*
SMILES | TCR CD3 inh | HTRA1 inh | SIAE primary | mABHD4 FP | PRMT1 inh
Cc1ccccc1-c1cccc([C@@H]2C[C@H]3CN(Cc4cccnc4)C(=O)[C@]34CCCN24)c1 | 2 | -4 | -4 | -2 | -2
COc1cc(NC(=O)c2ccc(F)cc2)c(OC)cc1NC(=O)CN1CCOCC1 | 6 | 4 | 0 | -4 | -3
COc1cc(/C=C2/C(=O)c3cccc([N+](=O)[O-])c3C2=O)c(Br)cc1O | -7 | 30 | -15 | 46* | 62*
Cc1cccc(N2CCN(C(=O)CCC(=O)N3CC(C)Oc4ccccc43)CC2)c1C (stereo not given) | 20* | -2 | -5 | -1 | -3
CC1(C)c2ccccc2N2CC(=O)NC21/C=C/c1ccco1 (stereo not given) | 1 | -2 | 2 | -18 | 13
O=C(O)CSc1c2ccccc2cc2ccccc12 | 0 | -5 | 3 | 22 | 31*
O=[N+]([O-])c1ccc(S(=O)Cc2ccccc2)c([N+](=O)[O-])c1 (stereo not given) | 6 | 2 | 2 | 7 | 38*
O=C1NN(c2ccccc2)C(=O)/C1=C\c1ccccc1OCC(=O)N1CCOCC1 | 3 | 1 | 9 | 2 | 21*
CCOc1cc(-c2cc(-c3ccc(C)o3)nc(N)c2C#N)ccc1O | 2 | -20 | -9 | -16 | 1
